Laboratory results as given in article PMC3776982 (British Journal of Cancer, 2013).
Like-named read-outs stand apart in the source and are kept apart here.

Columns and labels:
[1] = Everolimus pharmacokinetics in whole blood; assay type: in vivo, human
In short: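 Samples were taken from six expansion-cohort patients at the MTD with paclitaxel, 10 per patient. Post-dose samples were drawn at 1, 2, 4, 6, 12 and 24 h on day 1 of cycle 2. Everolimus was quantified in whole blood by LC-MS/MS after protein precipitation.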

[2] = test system: breast cancer; conditions: 10 mg everolimus daily, patients with breast cancer; ref Ellard et al, 2009; cited from earlier work
[3] = test system: small-cell lung cancer (SCLC); assay: Tumour response by phospho-Akt and phospho-S6 expression; assay type: in vivo, human; conditions: everolimus + paclitaxel
In short: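 Pretreatment tumour specimens were formalin-fixed and paraffin-embedded, cut into 4 μm sections, deparaffinised in xylene and rehydrated. Sections were immunostained on an autostainer with polymer detection, using rabbit monoclonal phospho-Akt (Ser473) at 1:80 and phospho-S6 (Ser235/236) at 1:200. Tumour response was assessed every two cycles by RECIST 1.1.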

[4] = test system: previously treated SCLC patients; assay: Adverse events; assay type: in vivo, human
In short: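 Toxicities graded by CTCAE v3.0 in adults with SCLC that had progressed after ≥2 prior chemotherapy regimens, including a platinum one. Paclitaxel 175 mg m−2 was given as a 3-h IV infusion every 3 weeks. Everolimus was given orally once daily (2.5, 5 or 10 mg) over 21-day courses. Patients were assessed weekly during cycle 1, then every 3 weeks.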

[5] = test system: previously treated SCLC patients; assay type: in vivo, human
In short: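 Open-label 3-level escalation of oral daily everolimus (2.5→5→10 mg) with fixed paclitaxel 175 mg m−2 every 3 weeks; up to six patients per level, no intrapatient escalation. DLT was assessed in cycle 1 and defined as: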

[6] = test system: small-cell lung cancer (SCLC); assay: Tumour response according to RECIST version 1.1; assay type: in vivo, human; conditions: + paclitaxel
[7] = all everolimus doses (n=20), any grade, + 3-weekly paclitaxel 175 mg m^−2
[8] = everolimus 2.5 mg daily (n=6), grade 1/2, + 3-weekly paclitaxel 175 mg m^−2
[9] = everolimus 2.5 mg daily (n=6), grade 3/4, + 3-weekly paclitaxel 175 mg m^−2
[10] = everolimus 5 mg daily (n=11), grade 1/2, + 3-weekly paclitaxel 175 mg m^−2
[11] = everolimus 5 mg daily (n=11), grade 3/4, + 3-weekly paclitaxel 175 mg m^−2
[12] = everolimus 10 mg daily (n=3), grade 1/2, + 3-weekly paclitaxel 175 mg m^−2
[13] = everolimus 10 mg daily (n=3), grade 3/4, + 3-weekly paclitaxel 175 mg m^−2

In the case of `CO[C@H]1C[C@@H]2CC[C@@H](C)[C@@](O)(O2)C(=O)C(=O)N2CCCC[C@H]2C(=O)O[C@H]([C@H](C)C[C@@H]2CC[C@@H](OCCO)[C@H](OC)C2)CC(=O)[C@H](C)/C=C(\C)[C@@H](O)[C@@H](OC)C(=O)[C@H](C)C[C@H](C)/C=C/C=C/C=C/1C` [everolimus], the “Interpatient coefficient of variation of pharmacokinetic parameters” value ([1]; all parameters except Cmin, everolimus 5 mg daily with paclitaxel) is reported as “less than 40%”, the “Interpatient coefficient of variation of Cmin” value ([1]; everolimus 5 mg daily with paclitaxel) is reported as 52% and the AUC(0-t) ([1]; human, whole blood, po, 5 mg) is reported as 0.284 µg·h/mL. For the same compound, the Cmax ([1]; human, whole blood, po, 5 mg) was 0.0244 µg/mL, the Tmax ([1]; human, whole blood, po, 5 mg) was 0.98 to 6.02 h and the Response rate [2] was 12%. The “Response in phospho-S6-negative group (responders/patients)” value [3] was 1/3, the “Response in phospho-S6-positive group (responders/patients)” value [3] was 1/3 and the “Objective responses in patients with phospho-Akt-negative tumours” value ([3]; four patients) was “two objective responses”. The “Objective response in phospho-Akt-positive patients” value ([3]; two patients (one stable and one progressive disease)) was “No objective response”, the “ALT increased (number of patients with adverse event)” value (“ALT increased” for short) [4, 7] was 6 and the “AST increased (number of patients with adverse event)” value (from here on “AST increased”) [4, 7] was 6. The “Anorexia (number of patients with adverse event)” value (from here on “Anorexia”) [4, 7] was 6, the “Diarrhoea (number of patients with adverse event)” value (“Diarrhoea” for short) [4, 7] was 3 and the “Febrile neutropenia (number of patients with adverse event)” value (from here on “Febrile neutropenia”) [4, 7] was 1. The “Itching (number of patients with adverse event)” value (“Itching” below) [4, 7] was 4, the “Leukopenia (number of patients with adverse event)” value (shortened to “Leukopenia”) [4, 7] was 15 and the “Neutropenia (number of patients with adverse event)” value [4, 7] was 16. For the same compound, the “Pain (number of patients with adverse event)” value (“Pain” below) [4, 7] was 10, the “Pneumonitis (number of patients with adverse event)” value (“Pneumonitis” below) [4, 7] was 1 and the “Stomatitis (number of patients with adverse event)” value (shortened to “Stomatitis”) [4, 7] was 8. For the same compound, the “ALT increased” value [4, 8] was 1, the “AST increased” value [4, 8] was 1 and the “Anaemia (number of patients with adverse event)” value (“Anaemia” below) [4, 8] was 5. For the same compound, the “Anorexia” value [4, 8] was 2, the “Diarrhoea” value [4, 8] was 0 and the “Febrile neutropenia” value [4, 8] was 0. For the same compound, the “Hyperglycemia (number of patients with adverse event)” value [4, 8] was 6, the “Hypertriglycemia (number of patients with adverse event)” value (“Hypertriglycemia” below) [4, 8] was 3 and the “Itching” value [4, 8] was 0. The “Leukopenia” value [4, 8] was 4, the “Neuropathy (number of patients with adverse event)” value (“Neuropathy” for short) [4, 8] was 1 and the “Neutropenia (number of patients with adverse event)” value [4, 8] was 3. The “Pain” value [4, 8] was 2, the “Pneumonitis” value [4, 8] was 0 and the “Stomatitis” value [4, 8] was 2. For the same compound, the “Thrombocytopenia (number of patients with adverse event)” value [4, 8] was 2, the “Vomiting (number of patients with adverse event)” value (“Vomiting” below) [4, 8] was 0 and the “ALT increased” value [4, 9] was 0. For the same compound, the “AST increased” value [4, 9] was 0, the “Anaemia” value [4, 9] was 0 and the “Anorexia” value [4, 9] was 0. For the same compound, the “Diarrhoea” value [4, 9] was 0, the “Febrile neutropenia” value [4, 9] was 0 and the “Hyperglycemia (number of patients with adverse event)” value [4, 9] was 0. The “Hypertriglycemia” value [4, 9] was 0, the “Itching” value [4, 9] was 0 and the “Leukopenia” value [4, 9] was 1. The “Neuropathy” value [4, 9] was 0, the “Neutropenia (number of patients with adverse event)” value [4, 9] was 1 and the “Pain” value [4, 9] was 0. For the same compound, the “Pneumonitis” value [4, 9] was 0, the “Stomatitis” value [4, 9] was 0 and the “Thrombocytopenia (number of patients with adverse event)” value [4, 9] was 0. The “Vomiting” value [4, 9] was 0, the “ALT increased” value [4, 10] was 5 and the “AST increased” value [4, 10] was 4. The “Anaemia” value [4, 10] was 10, the “Anorexia” value [4, 10] was 3 and the “Diarrhoea” value [4, 10] was 2. For the same compound, the “Febrile neutropenia” value [4, 10] was 0, the “Hyperglycemia (number of patients with adverse event)” value [4, 10] was 9 and the “Hypertriglycemia” value [4, 10] was 2. For the same compound, the “Itching” value [4, 10] was 2, the “Leukopenia” value [4, 10] was 4 and the “Neuropathy” value [4, 10] was 3. The “Neutropenia (number of patients with adverse event)” value [4, 10] was 3, the “Pain” value [4, 10] was 6 and the “Pneumonitis” value [4, 10] was 1. The “Stomatitis” value [4, 10] was 5, the “Thrombocytopenia (number of patients with adverse event)” value [4, 10] was 3 and the “Vomiting” value [4, 10] was 2. For the same compound, the “ALT increased” value [4, 11] was 0, the “AST increased” value [4, 11] was 0 and the “Anaemia” value [4, 11] was 1. For the same compound, the “Anorexia” value [4, 11] was 0, the “Diarrhoea” value [4, 11] was 0 and the “Febrile neutropenia” value [4, 11] was 1. The “Hyperglycemia (number of patients with adverse event)” value [4, 11] was 0, the “Hypertriglycemia” value [4, 11] was 0 and the “Itching” value [4, 11] was 0. For the same compound, the “Leukopenia” value [4, 11] was 4, the “Neuropathy” value [4, 11] was 1 and the “Neutropenia (number of patients with adverse event)” value [4, 11] was 6. The “Pain” value [4, 11] was 0, the “Pneumonitis” value [4, 11] was 0 and the “Stomatitis” value [4, 11] was 0. The “Thrombocytopenia (number of patients with adverse event)” value [4, 11] was 1, the “Vomiting” value [4, 11] was 0 and the “ALT increased” value [4, 12] was 0. The “AST increased” value [4, 12] was 1, the “Anaemia” value [4, 12] was 3 and the “Anorexia” value [4, 12] was 1. For the same compound, the “Diarrhoea” value [4, 12] was 1, the “Febrile neutropenia” value [4, 12] was 0 and the “Hyperglycemia (number of patients with adverse event)” value [4, 12] was 2. For the same compound, the “Hypertriglycemia” value [4, 12] was 2, the “Itching” value [4, 12] was 2 and the “Leukopenia” value [4, 12] was 2. For the same compound, the “Neuropathy” value [4, 12] was 2, the “Neutropenia (number of patients with adverse event)” value [4, 12] was 1 and the “Pain” value [4, 12] was 2. For the same compound, the “Pneumonitis” value [4, 12] was 0, the “Stomatitis” value [4, 12] was 1 and the “Thrombocytopenia (number of patients with adverse event)” value [4, 12] was 2. The “Vomiting” value [4, 12] was 0, the “ALT increased” value [4, 13] was 0 and the “AST increased” value [4, 13] was 0. For the same compound, the “Anaemia” value [4, 13] was 0, the “Anorexia” value [4, 13] was 0 and the “Diarrhoea” value [4, 13] was 0. The “Febrile neutropenia” value [4, 13] was 0, the “Hyperglycemia (number of patients with adverse event)” value [4, 13] was 1 and the “Hypertriglycemia” value [4, 13] was 0. The “Itching” value [4, 13] was 0, the “Leukopenia” value [4, 13] was 0 and the “Neuropathy” value [4, 13] was 0. For the same compound, the “Neutropenia (number of patients with adverse event)” value [4, 13] was 2, the “Pain” value [4, 13] was 0 and the “Pneumonitis” value [4, 13] was 0. For the same compound, the “Stomatitis” value [4, 13] was 0, the “Thrombocytopenia (number of patients with adverse event)” value [4, 13] was 2 and the “Vomiting” value [4, 13] was 0. The “Dose-limiting toxicity, cycle 1: Hyperglycemia (number of patients)” value [5, 7] was 1, the “Dose-limiting toxicity, cycle 1: Thrombocytopenia (number of patients)” value [5, 7] was 2 and the “Patients who experienced DLT in cycle 1” value ([5]; dose level 1 (everolimus 2.5 mg daily), six patients, + 3-weekly paclitaxel 175 mg m^−2) was “None”. The “Dose-limiting toxicity, cycle 1: Hyperglycemia (number of patients)” value [5, 8] was 0, the “Dose-limiting toxicity, cycle 1: Thrombocytopenia (number of patients)” value [5, 8] was 0 and the “Dose-limiting toxicity, cycle 1: Hyperglycemia (number of patients)” value [5, 9] was 0. For the same compound, the “Dose-limiting toxicity, cycle 1: Thrombocytopenia (number of patients)” value [5, 9] was 0, the “Dose-limiting toxicity, cycle 1: Hyperglycemia (number of patients)” value [5, 10] was 0 and the “Dose-limiting toxicity, cycle 1: Thrombocytopenia (number of patients)” value [5, 10] was 0. The “Dose-limiting toxicity, cycle 1: Hyperglycemia (number of patients)” value [5, 11] was 0, the “Dose-limiting toxicity, cycle 1: Hyperglycemia (number of patients)” value [5, 12] was 0 and the “Dose-limiting toxicity, cycle 1: Thrombocytopenia (number of patients)” value [5, 12] was 0. The “Dose-limiting toxicity, cycle 1: Hyperglycemia (number of patients)” value [5, 13] was 1, the “Dose-limiting toxicity, cycle 1: Thrombocytopenia (number of patients)” value [5, 13] was 1 and the “MTD and recommended phase-2 dose (dose level)” value ([5]; level 2 = everolimus 5 mg daily + 3-weekly paclitaxel 175 mg m^−2) was “level 2”. For the same compound, the “Maximum tolerated dose (MTD) of everolimus” value ([5]; once daily, in combination with paclitaxel 175 mg m^−2 every 3 weeks) was 5 mg, the Objective response rate ([6]; dose level 1 (everolimus 2.5 mg daily), one out of 6 patients) was 17% and the Objective response rate ([6]; dose level 2 (everolimus 5 mg daily), 2 out of 10 patients) was 20%. It also gave an Objective response rate ([6]; dose level 3 (everolimus 10 mg daily), 2 out of 3 patients) of 67%.
